We go through one compound from paper PMC4681442 (Angewandte Chemie (International ed. in English), 2015).

For one data set, the system named is A2780 cells. Briefly: Cell viability. In kind it is cell-based. The settings on record: CDDP without adding D-1, 72 h. In a few lines: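 MTT assay (mitochondrial reductase activity) in cisplatin-sensitive A2780 and cisplatin-resistant A2780cis cells. Cells were incubated 72 h with precursor alone, cisplatin alone, or both together. Viability was expressed relative to untreated control, with significance thresholds p≤0.001 and p≤0.0001.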

The next data set has as its system PC-12 cells. To be noted: cisplatin; cited from earlier work.
Another data set relates to SKOV3 cells. Briefly: Cell viability. Type of data set: cell-based. The settings on record: CDDP 6 μg/mL alone.
A further data set deals with HS-5 cells. Briefly: Cytotoxicity to HS-5 cells. In kind it is cell-based. To be noted: cisplatin (Figure S16).

As to `[NH2][Pt]([NH2])([Cl])[Cl]` [CDDP, cisplatin], the “cell viability of A2780” value in the data set on A2780 cells is “about 38%”. The “inhibition of PC-12 cells” value in the data set on PC-12 cells was “significantly inhibits”. Also, the “inhibition of SKOV3 cells” value in the data set with SKOV3 cells (72 h (Figure 2A)) amounted to 48%. Moreover, the “cell death of SKOV3 cells” value in the data set with SKOV3 cells (72 h, control experiment with 3) is “about 40%”. Besides, in the data set with HS-5 cells, the “inhibition of HS-5 cells” value is reported as “significantly inhibits”.
